{
  "source": "ChEMBL document CHEMBL4732233",
  "about": "“Faropenem reacts with serine and metallo-β-lactamases to give multiple products” (Eur J Med Chem, 2021)",
  "key": {"[1]": {"assay": "Inhibition of KPC-2 (unknown origin)", "set-up": "species or system Bacteria"}, "[2]": {"assay": "Drug metabolism assessed as OXA10 (unknown origin)-mediated compound hydrolysis by measuring (R)-2-((1S,2R)-1-carboxy-2-hydroxypropyl)-5-((R)-tetrahydrofuran-2-yl)-2,3-dihydrothiazole-4-carboxylic acid formation at 5 mM incubated for 16 hrs by 1H-NMR based analysis", "format": "ADME", "conditions": "bacteria, 5000 µM", "how_it_was_run": "(§1)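 OXA-10 at 5 μM with 5 mM faropenem, incubated 16 h in 50 mM sodium phosphate, pH 7.5, 10% (v/v) D2O. Product formation read by 1H NMR (700 MHz) methyl group resonances.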"}, "[3]": {"assay": "Drug metabolism assessed as OXA-23 (unknown origin)-mediated compound hydrolysis by measuring (R)-2-((1S,2R)-1-carboxy-2-hydroxypropyl)-5-((R)-tetrahydrofuran-2-yl)-2,3-dihydrothiazole-4-carboxylic acid formation at 2 mM incubated for 15 mins by 1H-NMR based analysis", "format": "ADME", "conditions": "bacteria, 0.25 h, 2000 µM"}, "[4]": {"assay": "Drug metabolism assessed as OXA-48 (unknown origin)-mediated compound hydrolysis by measuring (R)-2-((1S,2R)-1-carboxy-2-hydroxypropyl)-5-((R)-tetrahydrofuran-2-yl)-2,3-dihydrothiazole-4-carboxylic acid formation at 5 mM incubated for 55 mins by 1H-NMR based analysis", "format": "ADME", "conditions": "bacteria, 5000 µM", "how_it_was_run": "(§2)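 Reaction of OXA-48 (5 μM) with 5 mM faropenem for 55 min in 50 mM sodium phosphate pH 7.5, 10% (v/v) D2O. Products assigned from methyl group resonances in 700 MHz 1H NMR spectra.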"}, "[5]": {"assay": "Drug metabolism assessed as VIM-1 (unknown origin)-mediated compound hydrolysis by measuring (R)-2-((1S,2R)-1-carboxy-2-hydroxypropyl)-5-((R)-tetrahydrofuran-2-yl)-2,3-dihydrothiazole-4-carboxylic acid formation at 5 mM incubated for 5 mins by 1H-NMR based analysis", "format": "ADME", "conditions": "bacteria, 5000 µM"}, "[6]": {"assay": "Drug metabolism assessed as VIM-2 (unknown origin)-mediated compound hydrolysis by measuring (R)-2-((1S,2R)-1-carboxy-2-hydroxypropyl)-5-((R)-tetrahydrofuran-2-yl)-2,3-dihydrothiazole-4-carboxylic acid formation at 5 mM incubated for 5 mins by 1H-NMR based analysis", "format": "ADME", "conditions": "bacteria, 5000 µM"}, "[7]": {"assay": "Drug metabolism assessed as NDM-1 (unknown origin)-mediated compound hydrolysis by measuring (R)-2-((1S,2R)-1-carboxy-2-hydroxypropyl)-5-((R)-tetrahydrofuran-2-yl)-2,3-dihydrothiazole-4-carboxylic acid formation at 5 mM incubated for 5 mins by 1H-NMR based analysis", "format": "ADME", "conditions": "bacteria, 5000 µM", "how_it_was_run": "(§3)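 NDM-1 used at 5 μM with 5 mM faropenem, 5 min incubation, in 50 mM sodium phosphate, pH 7.5, 10% (v/v) D2O. Degradation products monitored by 700 MHz 1H NMR via methyl group signals.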"}, "[8]": {"assay": "Drug metabolism assessed as KPC-2 (unknown origin)-mediated compound hydrolysis by measuring (R)-2-((1S,2R)-1-carboxy-2-hydroxypropyl)-5-((R)-tetrahydrofuran-2-yl)-2,3-dihydrothiazole-4-carboxylic acid formation at 5 mM incubated for 72 mins by 1H-NMR based analysis", "format": "ADME", "conditions": "bacteria, 1.2 h, 5000 µM"}, "[9]": {"assay": "Drug metabolism assessed as L1 (unknown origin)-mediated compound hydrolysis by measuring (R)-2-((1S,2R)-1-carboxy-2-hydroxypropyl)-5-((R)-tetrahydrofuran-2-yl)-2,3-dihydrothiazole-4-carboxylic acid formation at 5 mM incubated for 5 mins by 1H-NMR based analysis", "format": "ADME", "conditions": "bacteria, 5000 µM", "how_it_was_run": "(§4)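 L1 enzyme (125 nM) reacted with 5 mM faropenem for 5 min in 50 mM sodium phosphate pH 7.5 containing 10% (v/v) D2O. Product species assigned by 1H NMR (700 MHz) methyl resonances.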"}, "[10]": {"assay": "Drug metabolism assessed as OXA10 (unknown origin)-mediated compound hydrolysis by measuring (S)-2-((1S,2R)-1-carboxy-2-hydroxypropyl)-5-((R)-tetrahydrofuran-2-yl)-2,3-dihydrothiazole-4-carboxylic acid formation at 5 mM incubated for 16 hrs by 1H-NMR based analysis", "format": "ADME", "conditions": "bacteria, 5000 µM", "how_it_was_run": "as §1"}, "[11]": {"assay": "Drug metabolism assessed as OXA-23 (unknown origin)-mediated compound hydrolysis by measuring (S)-2-((1S,2R)-1-carboxy-2-hydroxypropyl)-5-((R)-tetrahydrofuran-2-yl)-2,3-dihydrothiazole-4-carboxylic acid formation at 2 mM incubated for 15 mins by 1H-NMR based analysis", "format": "ADME", "conditions": "bacteria, 0.25 h, 2000 µM"}, "[12]": {"assay": "Drug metabolism assessed as OXA-48 (unknown origin)-mediated compound hydrolysis by measuring (S)-2-((1S,2R)-1-carboxy-2-hydroxypropyl)-5-((R)-tetrahydrofuran-2-yl)-2,3-dihydrothiazole-4-carboxylic acid formation at 5 mM incubated for 55 mins by 1H-NMR based analysis", "format": "ADME", "conditions": "bacteria, 5000 µM", "how_it_was_run": "as §2"}, "[13]": {"assay": "Drug metabolism assessed as VIM-1 (unknown origin)-mediated compound hydrolysis by measuring (S)-2-((1S,2R)-1-carboxy-2-hydroxypropyl)-5-((R)-tetrahydrofuran-2-yl)-2,3-dihydrothiazole-4-carboxylic acid formation at 5 mM incubated for 5 mins by 1H-NMR based analysis", "format": "ADME", "conditions": "bacteria, 5000 µM"}, "[14]": {"assay": "Drug metabolism assessed as VIM-2 (unknown origin)-mediated compound hydrolysis by measuring (S)-2-((1S,2R)-1-carboxy-2-hydroxypropyl)-5-((R)-tetrahydrofuran-2-yl)-2,3-dihydrothiazole-4-carboxylic acid formation at 5 mM incubated for 5 mins by 1H-NMR based analysis", "format": "ADME", "conditions": "bacteria, 5000 µM"}, "[15]": {"assay": "Drug metabolism assessed as NDM-1 (unknown origin)-mediated compound hydrolysis by measuring (S)-2-((1S,2R)-1-carboxy-2-hydroxypropyl)-5-((R)-tetrahydrofuran-2-yl)-2,3-dihydrothiazole-4-carboxylic acid formation at 5 mM incubated for 5 mins by 1H-NMR based analysis", "format": "ADME", "conditions": "bacteria, 5000 µM", "how_it_was_run": "as §3"}, "[16]": {"assay": "Drug metabolism assessed as KPC-2 (unknown origin)-mediated compound hydrolysis by measuring (S)-2-((1S,2R)-1-carboxy-2-hydroxypropyl)-5-((R)-tetrahydrofuran-2-yl)-2,3-dihydrothiazole-4-carboxylic acid formation at 5 mM incubated for 72 mins by 1H-NMR based analysis", "format": "ADME", "conditions": "bacteria, 1.2 h, 5000 µM"}, "[17]": {"assay": "Drug metabolism assessed as L1 (unknown origin)-mediated compound hydrolysis by measuring (S)-2-((1S,2R)-1-carboxy-2-hydroxypropyl)-5-((R)-tetrahydrofuran-2-yl)-2,3-dihydrothiazole-4-carboxylic acid formation at 5 mM incubated for 5 mins by 1H-NMR based analysis", "format": "ADME", "conditions": "bacteria, 5000 µM", "how_it_was_run": "as §4"}, "[18]": {"assay": "Drug metabolism assessed as OXA10 (unknown origin)-mediated compound hydrolysis by measuring (R)-2-((1S,2R)-1-carboxy-2-hydroxypropyl)-5-(4-hydroxybutylidene)-2,5-dihydrothiazole-4-carboxylic acid formation at 5 mM incubated for 16 hrs by 1H-NMR based analysis", "format": "ADME", "conditions": "bacteria, 5000 µM", "how_it_was_run": "as §1"}, "[19]": {"assay": "Drug metabolism assessed as OXA-23 (unknown origin)-mediated compound hydrolysis by measuring (R)-2-((1S,2R)-1-carboxy-2-hydroxypropyl)-5-(4-hydroxybutylidene)-2,5-dihydrothiazole-4-carboxylic acid formation at 2 mM incubated for 15 mins by 1H-NMR based analysis", "format": "ADME", "conditions": "bacteria, 0.25 h, 2000 µM"}, "[20]": {"assay": "Drug metabolism assessed as OXA-48 (unknown origin)-mediated compound hydrolysis by measuring (R)-2-((1S,2R)-1-carboxy-2-hydroxypropyl)-5-(4-hydroxybutylidene)-2,5-dihydrothiazole-4-carboxylic acid formation at 5 mM incubated for 55 mins by 1H-NMR based analysis", "format": "ADME", "conditions": "bacteria, 5000 µM", "how_it_was_run": "as §2"}, "[21]": {"assay": "Drug metabolism assessed as VIM-1 (unknown origin)-mediated compound hydrolysis by measuring (R)-2-((1S,2R)-1-carboxy-2-hydroxypropyl)-5-(4-hydroxybutylidene)-2,5-dihydrothiazole-4-carboxylic acid formation at 5 mM incubated for 5 mins by 1H-NMR based analysis", "format": "ADME", "conditions": "bacteria, 5000 µM"}, "[22]": {"assay": "Drug metabolism assessed as VIM-2 (unknown origin)-mediated compound hydrolysis by measuring (R)-2-((1S,2R)-1-carboxy-2-hydroxypropyl)-5-(4-hydroxybutylidene)-2,5-dihydrothiazole-4-carboxylic acid formation at 5 mM incubated for 5 mins by 1H-NMR based analysis", "format": "ADME", "conditions": "bacteria, 5000 µM"}, "[23]": {"assay": "Drug metabolism assessed as NDM-1 (unknown origin)-mediated compound hydrolysis by measuring (R)-2-((1S,2R)-1-carboxy-2-hydroxypropyl)-5-(4-hydroxybutylidene)-2,5-dihydrothiazole-4-carboxylic acid formation at 5 mM incubated for 5 mins by 1H-NMR based analysis", "format": "ADME", "conditions": "bacteria, 5000 µM", "how_it_was_run": "as §3"}, "[24]": {"assay": "Drug metabolism assessed as KPC-2 (unknown origin)-mediated compound hydrolysis by measuring (R)-2-((1S,2R)-1-carboxy-2-hydroxypropyl)-5-(4-hydroxybutylidene)-2,5-dihydrothiazole-4-carboxylic acid formation at 5 mM incubated for 72 mins by 1H-NMR based analysis", "format": "ADME", "conditions": "bacteria, 1.2 h, 5000 µM"}, "[25]": {"assay": "Drug metabolism assessed as L1 (unknown origin)-mediated compound hydrolysis by measuring (R)-2-((1S,2R)-1-carboxy-2-hydroxypropyl)-5-(4-hydroxybutylidene)-2,5-dihydrothiazole-4-carboxylic acid formation at 5 mM incubated for 5 mins by 1H-NMR based analysis", "format": "ADME", "conditions": "bacteria, 5000 µM", "how_it_was_run": "as §4"}, "[26]": {"assay": "Drug metabolism assessed as OXA10 (unknown origin)-mediated compound hydrolysis by measuring (S)-2-((1S,2R)-1-carboxy-2-hydroxypropyl)-5-(4-hydroxybutylidene)-2,5-dihydrothiazole-4-carboxylic acid formation at 5 mM incubated for 16 hrs by 1H-NMR based analysis", "format": "ADME", "conditions": "bacteria, 5000 µM", "how_it_was_run": "as §1"}},
  "data": [
    {"compound": "C[C@@H](O)[C@H]1C(=O)N2C(C(=O)O)=C([C@H]3CCCO3)S[C@H]12", "note": "[FAROPENEM]", "values": [
      {"measurement": "Ki", "setting": "[1]", "value": 44.1, "unit": "µM"},
      {"measurement": "Drug metabolism", "setting": "[2]", "value": "Metabolite_Detected"},
      {"measurement": "Drug metabolism", "setting": "[3]", "value": "Metabolite_Detected"},
      {"measurement": "Drug metabolism", "setting": "[4]", "value": "Metabolite_Detected"},
      {"measurement": "Drug metabolism", "setting": "[5]", "value": "Metabolite_Detected"},
      {"measurement": "Drug metabolism", "setting": "[6]", "value": "Metabolite_Detected"},
      {"measurement": "Drug metabolism", "setting": "[7]", "value": "Metabolite_Detected"},
      {"measurement": "Drug metabolism", "setting": "[8]", "value": "Metabolite_Detected"},
      {"measurement": "Drug metabolism", "setting": "[9]", "value": "Metabolite_Detected"},
      {"measurement": "Drug metabolism", "setting": "[10]", "value": "Metabolite_Detected"},
      {"measurement": "Drug metabolism", "setting": "[11]", "value": "Metabolite_Detected"},
      {"measurement": "Drug metabolism", "setting": "[12]", "value": "Metabolite_Detected"},
      {"measurement": "Drug metabolism", "setting": "[13]", "value": "Metabolite_Detected"},
      {"measurement": "Drug metabolism", "setting": "[14]", "value": "Metabolite_Detected"},
      {"measurement": "Drug metabolism", "setting": "[15]", "value": "Metabolite_Detected"},
      {"measurement": "Drug metabolism", "setting": "[16]", "value": "Metabolite_Detected"},
      {"measurement": "Drug metabolism", "setting": "[17]", "value": "Metabolite_Detected"},
      {"measurement": "Drug metabolism", "setting": "[18]", "value": "Metabolite_Detected"},
      {"measurement": "Drug metabolism", "setting": "[19]", "value": "Metabolite_Detected"},
      {"measurement": "Drug metabolism", "setting": "[20]", "value": "Metabolite_Detected"},
      {"measurement": "Drug metabolism", "setting": "[21]", "value": "Metabolite_Detected"},
      {"measurement": "Drug metabolism", "setting": "[22]", "value": "Metabolite_Detected"},
      {"measurement": "Drug metabolism", "setting": "[23]", "value": "Metabolite_Detected"},
      {"measurement": "Drug metabolism", "setting": "[24]", "value": "Metabolite_Detected"},
      {"measurement": "Drug metabolism", "setting": "[25]", "value": "Metabolite_Detected"},
      {"measurement": "Drug metabolism", "setting": "[26]", "value": "Metabolite_Detected"}
    ]}
  ]
}
